{"source": "ChEMBL document CHEMBL1275315", "about": "“Synthesis, antioxidant activities and urease inhibition of some new 1,2,4-triazole and 1,3,4-thiadiazole derivatives” (Eur J Med Chem, 2010)", "key": {"[1]": {"system": "Radical scavenging activity", "experiment": "Antioxidant activity assessed as DPPH free radical scavenging activity in cell-free system after 30 mins", "type": "functional", "in_short": "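Compound dissolved in DMSO and DPPH in ethanol. Decrease in absorbance read at 515 nm after incubation. Percent radical scavenging calculated relative to a DMSO-treated control.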"}, "[2]": {"experiment": "Antioxidant activity assessed as Superoxide anion radical scavenging activity in cell-free system", "type": "functional", "in_short": "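NADH–NBT–PMS system in 0.1 M phosphate buffer, pH 7.4, with sample added from a 1 mM DMSO stock; other reagents made up in buffer. Run at room temperature. Superoxide followed as blue formazan formation at 560 nm.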"}, "[3]": {"target": "Urease (Canavalia ensiformis) (UniProt P07374)", "sequence (P07374 whole entry, looked up)": "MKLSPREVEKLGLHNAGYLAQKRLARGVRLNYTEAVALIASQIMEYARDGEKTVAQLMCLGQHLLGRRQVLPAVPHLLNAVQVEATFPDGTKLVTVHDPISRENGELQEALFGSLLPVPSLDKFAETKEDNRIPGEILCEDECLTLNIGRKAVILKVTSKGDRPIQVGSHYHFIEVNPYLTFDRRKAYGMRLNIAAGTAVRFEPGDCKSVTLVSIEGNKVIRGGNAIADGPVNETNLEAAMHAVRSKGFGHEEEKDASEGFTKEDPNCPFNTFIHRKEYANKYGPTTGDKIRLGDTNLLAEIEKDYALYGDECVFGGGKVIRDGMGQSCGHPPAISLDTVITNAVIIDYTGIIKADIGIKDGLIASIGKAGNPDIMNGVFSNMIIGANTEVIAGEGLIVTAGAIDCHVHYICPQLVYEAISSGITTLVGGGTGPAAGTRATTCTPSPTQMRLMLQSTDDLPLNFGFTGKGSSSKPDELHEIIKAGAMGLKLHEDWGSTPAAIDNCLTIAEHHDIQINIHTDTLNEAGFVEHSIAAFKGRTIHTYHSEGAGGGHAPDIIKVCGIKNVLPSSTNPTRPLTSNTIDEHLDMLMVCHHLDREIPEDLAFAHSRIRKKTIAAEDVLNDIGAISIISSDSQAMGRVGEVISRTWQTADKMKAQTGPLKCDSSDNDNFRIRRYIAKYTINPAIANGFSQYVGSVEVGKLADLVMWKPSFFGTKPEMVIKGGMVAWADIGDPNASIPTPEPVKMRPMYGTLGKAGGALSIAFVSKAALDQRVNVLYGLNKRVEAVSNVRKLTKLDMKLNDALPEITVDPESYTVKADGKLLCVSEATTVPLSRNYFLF", "experiment": "(§1) Inhibition of jack bean urease assessed as ammonia production after 15 mins by indophenol method", "design": "inhibition: concentration or dose not given beside the values", "in_short": "(§2)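 Jack bean urease preincubated with test sample at 30 °C for 15 min in buffer containing 100 mM urea, pH 6.8. Ammonia measured by the indophenol method, using phenol reagent (1% w/v phenol, 0.005% w/v sodium nitroprusside) and alkali reagent (0.5% w/v NaOH, 0.1% active chloride NaOCl). Absorbance at 630 nm read after 50 min. Run in triplicate; % inhibition calculated from OD test/OD control; thiourea as standard.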"}, "Urease": {"target": "Urease (Canavalia ensiformis, UniProt P07374)", "sequence (P07374 whole entry)": "as the sequence (P07374 whole entry, looked up) above", "experiment": "as §1", "in_short": "as §2"}}}
{"smiles": "CCCOC(=O)c1cc(O)c(O)c(O)c1", "note": "[PROPYL GALLATE]", "values": [{"measurement": "IC50", "setting": "[1]", "value": 30.5, "unit": "µM"}, {"measurement": "IC50", "setting": "[2]", "value": 106, "unit": "µM"}]}
{"smiles": "Cc1cccc(C)c1-n1c(-c2ccc(Cl)cc2)n[nH]c1=S", "values": [{"measurement": "inhibition", "setting": "[3]", "value": 7.5, "unit": "%"}]}
{"smiles": "NC(N)=S", "values": [{"measurement": "IC10", "setting": "[3]", "value": 21, "unit": "µM"}]}
{"smiles": "Cc1ccc(-c2n[nH]c(=S)n2-c2c(C)cccc2C)cc1", "values": [{"measurement": "inhibition", "setting": "[3]", "value": 6.8, "unit": "%"}]}
{"smiles": "Cc1ccc(-n2c(-c3cccc(Cl)c3)n[nH]c2=S)c(C)c1", "values": [{"measurement": "inhibition", "setting": "[3]", "value": 53.1, "unit": "%"}, {"measurement": "IC50", "setting": "Urease", "value": 460, "unit": "µM"}]}
{"smiles": "Cc1cccc(-n2c(-c3ccccc3)n[nH]c2=S)c1C", "values": [{"measurement": "inhibition", "setting": "[3]", "value": 93.4, "unit": "%"}, {"measurement": "IC50", "setting": "Urease", "value": 86, "unit": "µM"}]}
{"smiles": "Cc1cccc(Nc2nnc(-c3ccc(Cl)cc3)s2)c1C", "values": [{"measurement": "IC50", "setting": "[2]", "value": 139, "unit": "µM"}, {"measurement": "inhibition", "setting": "[3]", "value": 52.8, "unit": "%"}, {"measurement": "IC50", "setting": "Urease", "value": 484, "unit": "µM"}]}
{"smiles": "Cc1ccccc1-c1n[nH]c(=S)n1-c1cccc(C)c1C", "values": [{"measurement": "inhibition", "setting": "[3]", "value": 43.4, "unit": "%"}]}
{"smiles": "Cc1ccc(-c2nnc(Nc3c(C)cccc3C)s2)cc1", "values": [{"measurement": "inhibition", "setting": "[3]", "value": 27.1, "unit": "%"}]}
{"smiles": "Cc1ccc(Nc2nnc(-c3cccc(Cl)c3)s2)c(C)c1", "values": [{"measurement": "IC50", "setting": "[2]", "value": 124, "unit": "µM"}, {"measurement": "inhibition", "setting": "[3]", "value": 12.4, "unit": "%"}]}
{"smiles": "Cc1ccc(Nc2nnc(-c3ccc([N+](=O)[O-])cc3)s2)c(C)c1", "values": [{"measurement": "IC50", "setting": "[2]", "value": 94.8, "unit": "µM"}, {"measurement": "inhibition", "setting": "[3]", "value": 7.2, "unit": "%"}]}
{"smiles": "Cc1cccc(-n2c(-c3ccc(Cl)cc3)n[nH]c2=S)c1C", "values": [{"measurement": "inhibition", "setting": "[3]", "value": 48.3, "unit": "%"}]}
{"smiles": "Cc1cccc(C)c1-n1c(-c2ccccc2Cl)n[nH]c1=S", "values": [{"measurement": "inhibition", "setting": "[3]", "value": 48.3, "unit": "%"}]}
{"smiles": "Cc1ccc(Nc2nnc(-c3cccc([N+](=O)[O-])c3)s2)c(C)c1", "values": [{"measurement": "IC50", "setting": "[2]", "value": 131, "unit": "µM"}, {"measurement": "inhibition", "setting": "[3]", "value": 73.4, "unit": "%"}, {"measurement": "IC50", "setting": "Urease", "value": 398, "unit": "µM"}]}
{"smiles": "Cc1ccc(-n2c(-c3ccc(Cl)cc3)n[nH]c2=S)c(C)c1", "values": [{"measurement": "IC50", "setting": "[1]", "value": 292, "unit": "µM"}, {"measurement": "inhibition", "setting": "[3]", "value": 88.6, "unit": "%"}, {"measurement": "IC50", "setting": "Urease", "value": 171, "unit": "µM"}]}
{"smiles": "Cc1cccc(C)c1-n1c(-c2cccc(Cl)c2)n[nH]c1=S", "values": [{"measurement": "inhibition", "setting": "[3]", "value": 64.8, "unit": "%"}, {"measurement": "IC50", "setting": "Urease", "value": 357, "unit": "µM"}]}
{"smiles": "Cc1ccc(-n2c(-c3cccc([N+](=O)[O-])c3)n[nH]c2=S)c(C)c1", "values": [{"measurement": "IC50", "setting": "[1]", "value": 242, "unit": "µM"}, {"measurement": "inhibition", "setting": "[3]", "value": 97, "unit": "%"}, {"measurement": "IC50", "setting": "Urease", "value": 45.6, "unit": "µM"}]}
{"smiles": "Cc1cccc(C)c1Nc1nnc(-c2ccc(Cl)cc2)s1", "values": [{"measurement": "IC50", "setting": "[1]", "value": 320, "unit": "µM"}, {"measurement": "IC50", "setting": "[2]", "value": 255, "unit": "µM"}, {"measurement": "inhibition", "setting": "[3]", "value": 91.1, "unit": "%"}, {"measurement": "IC50", "setting": "Urease", "value": 215, "unit": "µM"}]}
{"smiles": "Cc1cccc(C)c1Nc1nnc(-c2ccccc2Cl)s1", "values": [{"measurement": "inhibition", "setting": "[3]", "value": 82.8, "unit": "%"}, {"measurement": "IC50", "setting": "Urease", "value": 313, "unit": "µM"}]}
{"smiles": "Cc1cccc(Nc2nnc(-c3ccccc3)s2)c1C", "values": [{"measurement": "inhibition", "setting": "[3]", "value": 56.8, "unit": "%"}, {"measurement": "IC50", "setting": "Urease", "value": 426, "unit": "µM"}]}
